Screening data from PubChem BioAssay.
Compounds with a hit are over-represented: about 3.1% of the library has one in this group of screens.
KCNQ1 inh = human KCNQ1 channel inhibition. 1.3% of 310,000 active. B-score at 10 µM. CHO-K1 KCNQ1, FluxOR thallium flux fluorescence; active compounds read high;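 active = compounds whose thallium flux B-score, printed positive for inhibition, exceeds three library SD while starting fluorescence stays within three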;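 note: channel opened by potassium depolarization with thallium stimulus after 20 min compound exposure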
Target sequence (P51787 whole entry, looked up): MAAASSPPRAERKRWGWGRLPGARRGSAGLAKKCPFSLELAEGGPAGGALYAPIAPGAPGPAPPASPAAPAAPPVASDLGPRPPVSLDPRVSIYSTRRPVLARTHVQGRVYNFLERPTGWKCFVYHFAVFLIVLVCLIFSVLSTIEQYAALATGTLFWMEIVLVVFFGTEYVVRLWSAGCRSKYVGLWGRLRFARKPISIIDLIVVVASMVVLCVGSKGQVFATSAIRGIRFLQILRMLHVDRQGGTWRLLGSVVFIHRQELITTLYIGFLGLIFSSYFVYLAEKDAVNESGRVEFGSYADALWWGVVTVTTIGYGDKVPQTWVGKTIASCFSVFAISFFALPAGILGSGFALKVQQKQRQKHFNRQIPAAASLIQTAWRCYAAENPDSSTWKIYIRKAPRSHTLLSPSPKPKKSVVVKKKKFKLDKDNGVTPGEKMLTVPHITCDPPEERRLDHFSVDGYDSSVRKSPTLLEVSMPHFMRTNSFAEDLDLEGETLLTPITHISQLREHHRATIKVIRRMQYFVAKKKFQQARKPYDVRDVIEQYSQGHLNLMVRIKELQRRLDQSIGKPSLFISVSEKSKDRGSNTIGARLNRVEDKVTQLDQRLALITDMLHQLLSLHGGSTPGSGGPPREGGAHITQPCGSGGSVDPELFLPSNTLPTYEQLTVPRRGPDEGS
KCNQ1 act = potentiators or activators of human KCNQ1 potassium channel | P51787 | CHO-K1 KCNQ1, thallium flux FluxOR fluorescence; active compounds read high | B-score at 10 µM | 0.35% of 310,000 active | AID 2648;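 active = fluorescence ratio B-score, a plate-corrected score, at least three library SD, with initial intensity B-score within 5 SD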
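Assay system: CHO-K1 cells stably expressing KCNQ1; Medium: assay buffer with matched DMSO; Also added: K+/Tl+ depolarizing stimulus; Dosing: single dose; Timing: dye 90 min, compound 20 min, room temperature; Measured by: kinetic FluxOR thallium fluorescence, 10-s 1-Hz baseline, 110-s post-stimulus read; Read-out: peak-minus-minimum fluorescence over initial fluorescence, negative-control normalized, B-scored.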
KCNK9 block = blocks the human KCNK9 two-pore domain potassium channel | Q9NPC2 | HEK293 KCNK9, FluxOR thallium flux fluorescence; active compounds read low | B-score at 10 µM | 1.2% of 310,000 active;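 active = ratio B-score over 3 SD below the library mean, with starting fluorescence within 5 SD of its mean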;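 note: negative B-score means less thallium flux so channel inhibition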
hERG rescue = hERG (human) protection from proarrhythmic block; Q12809; CHO-hERG, FluxOR thallium flux, dofetilide IC70 present; activation (rescue from dofetilide block), less the hit threshold, % at 10 µM; 0.51% of 310,000 active;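 active = activation above the mean of controls blocked by dofetilide plus 5 SD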;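 note: thallium influx through hERG after potassium depolarization seen as dye fluorescence rise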
KCNK3 inh = human KCNK3 channel inhibition, primary screen; O14649; CHO-KCNK3 thallium flux, FluxOR fluorescence; active compounds read low; B-score at 10 µM; 0.84% of 340,000 active; AID 602410;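 active = B-score under library mean minus 4 SD, starting fluorescence ratio at most library mean plus 5 SD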;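 note: more negative B-score means stronger inhibition of thallium flux through KCNK3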
KCNK3 confirm = human KCNK3 channel inhibition, confirmation assay. ratio percent of control, % at 10 µM. CHO-KCNK3 thallium flux, FluxOR fluorescence; 0% buffer, 100% carvedilol maximal block. shares compounds with KCNK3 inh. 99% of 2,400 active;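 active = ratio percent of control, averaged over triplicates, above buffer control mean plus 5 SD, cut at about 64% in these data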;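 note: ratio is the fluorescence rise from min to max over baseline after thallium stimulus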
KCNK3 uninduced = KCNK3 inhibitor counter-screen hit in non-induced cells. AID 651747. non-induced KCNK3 parental cells, FluxOR thallium flux; active compounds read low. thallium flux ratio (lower = more inhibition) at 10 µM. 40% of 2,400 active. shares compounds with KCNK3 inh;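 active = thallium flux ratio, averaged over three wells, more than 5 SD below the buffer control mean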;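 note: host cells are CHO cells without KCNK3 induction; ratio is peak minus trough fluorescence over baseline then normalized to buffer controls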
* = called active by the depositor.

Screening Cc1cccc(Nc2nc(N)c([N+](=O)[O-])c(N3CC(C)OC(C)C3)n2)c1 (stereo not drawn) returned KCNQ1 inh inactive, KCNQ1 act inactive, KCNK9 block inactive, hERG rescue -10, KCNK3 inh -9*, KCNK3 confirm 88* and KCNK3 uninduced inactive.
Screening CCOc1ccc(S(=O)(=O)N(CC)CC(=O)NCc2ccncc2)cc1C returned KCNQ1 inh inactive, KCNQ1 act inactive, KCNK9 block inactive, hERG rescue -4 and KCNK3 inh inactive.
Screening CC1=C(C(=O)Nc2cccc(C(=O)NC(C)c3ccccc3)c2)SCCO1 (stereo not drawn) returned KCNQ1 inh inactive, KCNQ1 act inactive, KCNK9 block inactive, hERG rescue -13, KCNK3 inh -8.9*, KCNK3 confirm 76* and KCNK3 uninduced inactive.
CC(O)c1c(OCc2ccccc2)ncnc1OCc1ccccc1 (stereo not drawn) was read as KCNQ1 inh inactive, KCNQ1 act inactive, KCNK9 block inactive, hERG rescue -8 and KCNK3 inh inactive.
For COc1ccc2oc(=O)cc(CN(C)Cc3ccccc3)c2c1 the results were KCNQ1 inh inactive, KCNQ1 act inactive, KCNK9 block inactive, hERG rescue -9 and KCNK3 inh inactive.
Screening Cc1noc(C)c1COC(=O)C1CCN(S(=O)(=O)c2c(Cl)cccc2Cl)CC1 returned KCNQ1 inh inactive, KCNQ1 act inactive, KCNK9 block inactive, hERG rescue -11, KCNK3 inh -9*, KCNK3 confirm 114* and KCNK3 uninduced inactive.
For COc1ccc(N2Nc3n[nH]c(N)c3N2)cc1 the results were KCNQ1 inh inactive, KCNQ1 act inactive, KCNK9 block inactive, hERG rescue -10 and KCNK3 inh inactive.
Screening CC(C)CNC(=O)c1nn(Cc2ccccc2)c(=O)c2ccccc12 returned KCNQ1 inh inactive, KCNQ1 act inactive, KCNK9 block inactive, hERG rescue -3 and KCNK3 inh inactive.
For Cc1ccc(NC(=O)COC(=O)CC2CCCC2)cc1F the results were KCNK3 inh inactive.
Screening Fc1ccccc1C1c2cccn2CCN1C(=S)Nc1ccc(Br)cc1 (stereo not drawn) returned KCNQ1 inh 7*, KCNQ1 act inactive, KCNK9 block inactive, hERG rescue -17, KCNK3 inh -15*, KCNK3 confirm 132* and KCNK3 uninduced 0.12*.
Screening COCCOC(=O)c1c(C)oc2ccc(OC(=O)c3c(OC)cccc3OC)cc12 returned KCNQ1 inh inactive, KCNQ1 act inactive, KCNK9 block inactive, hERG rescue -3, KCNK3 inh -10*, KCNK3 confirm 104* and KCNK3 uninduced inactive.
Screening Oc1ccc(Br)cc1-c1nc2cnccn2c1NC1CCCC1 returned KCNQ1 inh inactive, KCNQ1 act inactive, KCNK9 block inactive, hERG rescue -21, KCNK3 inh -8.8*, KCNK3 confirm 131* and KCNK3 uninduced inactive.
Cc1cc(C)c(C)c(S(=O)(=O)N2CCN(c3ccccn3)CC2)c1C was read as KCNQ1 inh inactive, KCNQ1 act inactive, KCNK9 block inactive, hERG rescue -9 and KCNK3 inh inactive.
For Oc1ccccc1Nc1nc(NCc2ccccc2)c2ccccc2n1 the results were KCNQ1 inh inactive, KCNQ1 act inactive, KCNK9 block inactive, hERG rescue -15, KCNK3 inh -12*, KCNK3 confirm 137* and KCNK3 uninduced inactive.
`Cc1csc2ncnc(N3CCN(C(=O)Nc4ccc(OC(F)(F)F)cc4)CC3)c12` gave KCNQ1 inh inactive, KCNQ1 act inactive, KCNK9 block inactive, hERG rescue -20, KCNK3 inh -9.7*, KCNK3 confirm 109* and KCNK3 uninduced 0.16*.
O=C(NCc1ccc(F)cc1)C(c1ccc(Cl)cc1)N(C(=O)c1csnn1)C1CC1 (stereo not drawn) was read as KCNQ1 inh inactive, KCNQ1 act inactive, KCNK9 block inactive, hERG rescue -3 and KCNK3 inh inactive.
`O=C(COc1cccc2cccnc12)N/N=C/c1ccccc1O` gave KCNQ1 inh inactive, KCNQ1 act inactive, KCNK9 block inactive, hERG rescue -15 and KCNK3 inh inactive.
Screening CCc1ccccc1NC(=O)Nc1ccc2c(c1)OCO2 returned KCNQ1 inh inactive, KCNQ1 act inactive, KCNK9 block inactive, hERG rescue -3 and KCNK3 inh inactive.
Screening O=C(Nc1cccc(-c2cn3c(n2)SCC3)c1)c1ccc2c(c1)OCO2 returned KCNQ1 inh inactive, KCNQ1 act inactive, KCNK9 block inactive, hERG rescue -24, KCNK3 inh -11*, KCNK3 confirm 104* and KCNK3 uninduced inactive.
`COc1ccc(C(=O)OCc2cc(C)ccc2C)cc1S(=O)(=O)N1CCCC1` gave KCNK3 inh -14*, KCNK3 confirm 93* and KCNK3 uninduced inactive.
Screening COc1cc2cc(C(=O)N3CCC(Cc4ccccc4)CC3)[nH]c2cc1OC returned KCNQ1 inh inactive, KCNQ1 act inactive, KCNK9 block inactive, hERG rescue 0 and KCNK3 inh inactive.
Screening O=C(CN1C(=O)c2ccccc2S1(=O)=O)N1CCc2ccccc2C1 returned KCNQ1 inh inactive, KCNQ1 act inactive, KCNK9 block inactive, hERG rescue -13 and KCNK3 inh inactive.
Screening CCOc1cc(C(=S)N2CCOCC2)ccc1OC(=O)c1cccc(C)c1 returned KCNQ1 inh inactive, KCNQ1 act inactive, KCNK9 block inactive, hERG rescue -3, KCNK3 inh -9.1*, KCNK3 confirm 114* and KCNK3 uninduced inactive.
Screening CC/C(=C\c1ccc(N(C)C)cc1)c1ccncc1 returned KCNK3 inh inactive.
Cc1ccc(C2Nc3ccc4ccccc4c3C3=C2C(=O)CC(C)(C)C3)o1 (stereo not drawn) was read as KCNQ1 inh inactive, KCNQ1 act inactive, KCNK9 block inactive, hERG rescue -9, KCNK3 inh -9*, KCNK3 confirm 105* and KCNK3 uninduced inactive.
`Cc1cc(=O)oc2cc(NC(=O)c3ccccc3OC(F)F)ccc12` gave KCNQ1 inh inactive, KCNQ1 act inactive, KCNK9 block inactive, hERG rescue -6, KCNK3 inh -11*, KCNK3 confirm 105* and KCNK3 uninduced inactive.
